Each block holds one compound with its values, some of them ahead of it.
Tests used:
[1] = Partition coefficient in octanol/water system was determined using [14C]-labeled compounds.; format: physicochemical
Mus musculus [2] = assay: Percentage decrease in general motor activity with respect to vehicle-injected control in mice at a dose of 30 mg/kg after ip administration; format: functional; details: route intraperitoneal
Mus musculus [3] = assay: Tested for the quanitity of [14C]-labeled (radioactivity) compound taken up into the brain following subcutaneous injection at a 44 mg/kg; format: functional
Summary of the method: (§1)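 Male Balb-c mice (20 ± 2 g) received ¹⁴C-labeled lipid (label on the GABA portion) sc, as diacetate salt or free amine, in 15% propylene glycol in water. Killed at 5 min; brain and liver weighed and homogenized in SDS/EDTA phosphate buffer (pH 7.6), then scintillation counted. nmol/g computed from total radioactivity. BPI = ([brain]/[liver]) × 100. Mean ± SD of three, or two, measurements.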

Mus musculus [4] = assay: Tested for the quanitity of [14C]-labeled (radioactivity) compound taken up into the liver following subcutaneous injection at a 44 mg/kg; format: functional; summary of the method: as §1
[5] = Ratio of the amount in brain as a percent of that present in liver at 5 min is expressed as Brain penetration index (BPI); format: functional; summary of the method: as §1
[6] = Brain-uptake index (BUI) was determined for the compound in rat; format: functional
Summary of the method: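 Rat carotid bolus: male Sprague-Dawley rats (200-300 g) under deep Nembutal anesthesia received a 0.15-mL bolus of ³H2O plus ¹⁴C-labeled compound in 0.01 M HEPES (pH 7.4) into the right carotid artery. Decapitated 5 s later; ipsilateral forebrain homogenized in SDS/urea/EDTA/phosphate buffer (pH 7.4). Duplicate aliquots counted by scintillation, corrected for quench and spillover. BUI = (¹⁴C/³H cpm) brain / (¹⁴C/³H cpm) injectate. Values uncorrected.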

Mus musculus [7] = assay: Tested for the quanitity of [14C]-labeled (radioactivity) compound taken up into the brain following subcutaneous injection at a 36 mg/kg; format: functional; summary of the method: as §1
Mus musculus [8] = assay: Tested for the quanitity of [14C]-labeled (radioactivity) compound taken up into the liver following subcutaneous injection at a 36 mg/kg; format: functional; summary of the method: as §1
[9] = Partition coefficient in octanol/water system was determined; format: physicochemical
Mus musculus [10] = assay: Tested for the quanitity of [14C]-labeled (radioactivity) compound taken up into the liver following subcutaneous injection at a 100 mg/kg; format: functional
Mus musculus [11] = assay: Tested for the quanitity of [14C]-labeled (radioactivity) compound taken up into the brain following subcutaneous injection at a 100 mg/kg; format: functional
Mus musculus [12] = assay: Tested for the quanitity of [14C]-labeled (radioactivity) compound taken up into the liver following subcutaneous injection at a 41 mg/kg; format: functional; summary of the method: as §1
Mus musculus [13] = assay: Tested for the quanitity of [14C]-labeled (radioactivity) compound taken up into the brain following subcutaneous injection at a 41 mg/kg; format: functional; summary of the method: as §1
Mus musculus [14] = assay: Tested for the quanitity of [14C]-labeled (radioactivity) compound taken up into the liver following subcutaneous injection t a 54 mg/kg; format: functional; summary of the method: as §1
Mus musculus [15] = assay: Tested for the quanitity of [14C]-labeled (radioactivity) compound taken up into the brain following subcutaneous injection at a 54 mg/kg; format: functional; summary of the method: as §1
Mus musculus [16] = assay: Tested for the quanitity of [14C]-labeled (radioactivity) compound taken up into the brain following subcutaneous injection at a 40 mg/kg; format: functional; summary of the method: as §1
Mus musculus [17] = assay: Tested for the quanitity of [14C]-labeled (radioactivity) compound taken up into the liver following subcutaneous injection at a 40 mg/kg; format: functional; summary of the method: as §1
Mus musculus [18] = assay: Tested for the quanitity of [14C]-labeled (radioactivity) compound taken up into the liver following subcutaneous injection; format: functional
Mus musculus [19] = assay: Tested for the quanitity of [14C]-labeled (radioactivity) compound taken up into the brain following subcutaneous injection; format: functional

Compound: CC/C=C/C/C=C/C/C=C/CCCCCCCC(=O)OCC(COC(=O)CCCN)OC(=O)CCCN (stereo in doubt)
K [9]: 2.13
Activity (Mus musculus [10]): 3.79 nM/g
Activity (Mus musculus [11]): 2.81 nM/g
BPI [5]: 75%
BUI [6]: 31.5

Compound: CCCCC/C=C/C/C=C/CCCCCCCC(=O)OCC(COC(=O)CCCN)OC(=O)CCCN (stereo in doubt; 3c)
Activity (Mus musculus [14]): 9.19 nM/g
Decrease (Mus musculus [2]): 89.3%
Activity (Mus musculus [15]): 1.32 nM/g
BPI [5]: 14%

Compound: CC/C=C/C/C=C/C/C=C/CCCCCCCC(=O)OCC(COC(=O)CCCN)OC(=O)CCCN (stereo in doubt; 3d)
Decrease (Mus musculus [2]): 82.6%
Activity (Mus musculus [16]): 1.07 nM/g
Activity (Mus musculus [17]): 7.86 nM/g
BPI [5]: 15%

Compound: NCCCC(=O)O [GAMMA-AMINOBUTYRIC ACID]
K [1]: 0.004
Decrease (Mus musculus [2]): 62.1%
Activity (Mus musculus [18]): 4.2 nM/g
Activity (Mus musculus [19]): 0.041 nM/g
BPI [5]: 0.96%
BUI [6]: 2

Further lines, with some results ahead:

K [1]: 8.6
Compound: CCCCCCCCCCCCCCCCCC(=O)OCC(COC(=O)CCCN)OC(=O)CCCN (stereo unspecified)
Decrease (Mus musculus [2]): 62.1%
Activity (Mus musculus [3]): 1.89 nM/g
Activity (Mus musculus [4]): 6.92 nM/g
BPI [5]: 28%
BUI [6]: 45.1

K [1]: 6
Compound: CCCCCCCC/C=C/CCCCCCCC(=O)OCC(COC(=O)CCCN)OC(=O)CCCN (stereo unspecified)
Decrease (Mus musculus [2]): 74%
Activity (Mus musculus [7]): 1.07 nM/g
Activity (Mus musculus [8]): 6.32 nM/g
BPI [5]: 17%
BUI [6]: 53.2

K [9]: 4.2
Compound: CCCCC/C=C/C/C=C/CCCCCCCC(=O)OCC(COC(=O)CCCN)OC(=O)CCCN (stereo in doubt; 3c (L2G2))
Activity (Mus musculus [12]): 8 nM/g
BPI [5]: 97%
BUI [6]: 25.9
Activity (Mus musculus [13]): 7.74 nM/g
